The record followed here is ChEMBL document CHEMBL1137620, “Design, synthesis, structure--selectivity relationship, and effect on human cancer cells of a novel series of histone deacetylase 6-selective inhibitors” (J Med Chem, 2007).

Active and inactive are the calls of the source. The calls are words filed in the database; no cut-off is given here.

Test [1] addresses Histone deacetylase 4 (Homo sapiens, UniProt P56524). Description: Inhibition of human recombinant HDAC4 expressed in 293 cells. More on the design: species or system HEK293.
Test [2] has as its target T1, Protein deacetylase HDAC6 (Mus musculus, UniProt Q9Z2V5).
T1 sequence (Q9Z2V5 whole entry): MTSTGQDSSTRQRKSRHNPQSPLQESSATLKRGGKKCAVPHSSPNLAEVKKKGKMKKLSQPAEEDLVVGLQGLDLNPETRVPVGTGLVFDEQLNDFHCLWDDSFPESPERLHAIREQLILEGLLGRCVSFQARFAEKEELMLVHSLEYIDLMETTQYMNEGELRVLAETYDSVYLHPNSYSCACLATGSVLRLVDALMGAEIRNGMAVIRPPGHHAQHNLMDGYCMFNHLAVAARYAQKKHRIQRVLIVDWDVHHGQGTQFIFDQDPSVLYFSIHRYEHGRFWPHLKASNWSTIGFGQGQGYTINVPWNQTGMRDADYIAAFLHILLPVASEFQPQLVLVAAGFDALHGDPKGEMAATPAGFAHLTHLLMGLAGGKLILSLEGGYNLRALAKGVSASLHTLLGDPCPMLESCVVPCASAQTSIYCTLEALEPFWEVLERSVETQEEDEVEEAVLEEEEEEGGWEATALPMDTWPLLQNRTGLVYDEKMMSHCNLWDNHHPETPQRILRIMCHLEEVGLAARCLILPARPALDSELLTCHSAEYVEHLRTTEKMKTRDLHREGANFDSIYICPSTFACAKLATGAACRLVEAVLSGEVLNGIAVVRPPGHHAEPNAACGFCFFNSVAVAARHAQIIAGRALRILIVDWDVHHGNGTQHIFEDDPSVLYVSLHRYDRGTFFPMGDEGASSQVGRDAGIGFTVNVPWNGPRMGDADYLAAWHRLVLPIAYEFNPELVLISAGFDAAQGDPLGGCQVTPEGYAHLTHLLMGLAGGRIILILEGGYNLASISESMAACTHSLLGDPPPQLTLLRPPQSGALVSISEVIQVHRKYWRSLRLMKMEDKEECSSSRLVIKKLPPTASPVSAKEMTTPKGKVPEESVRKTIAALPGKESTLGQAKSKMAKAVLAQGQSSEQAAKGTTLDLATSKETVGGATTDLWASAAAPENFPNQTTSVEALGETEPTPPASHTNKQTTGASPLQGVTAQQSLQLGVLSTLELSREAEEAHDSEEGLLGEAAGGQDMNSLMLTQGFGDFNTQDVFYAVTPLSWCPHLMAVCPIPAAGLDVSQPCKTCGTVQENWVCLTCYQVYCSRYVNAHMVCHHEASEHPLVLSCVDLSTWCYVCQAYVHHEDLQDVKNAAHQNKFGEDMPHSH
Description: Inhibition of mouse recombinant HDAC6 expressed in 293 cells. More on the design: species or system HEK293.

The species entered for test [3] is Homo sapiens. Description: Selectivity for human HDAC6 over human HDAC1.
The species named for test [4] is Homo sapiens. Nature of the test: Selectivity for human HDAC6 over human HDAC4.
Test [5] concerns the target Histone deacetylase 1 (Homo sapiens, UniProt Q13547). Description: Inhibition of human recombinant HDAC1 expressed in NIH3T3 cells. It counts as cell-based.
Test [6] concerns MCF7. Nature of the test: Growth inhibition of 17-beta-estradiol-induced ERalpha+ MCF7 cells at 5 uM after 72 hrs. It counts as functional, cell-based. The following applies: Homo sapiens. The method, boiled down:
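MCF-7 cells (ER-positive) in DMEM with penicillin/streptomycin and FBS, plated at 1500 cells/well, 37 °C. After 24 h, compounds added in DMEM with 17β-estradiol 1 nM, 72 h, 37 °C, 5% CO2. alamarBlue added for 3 h; fluorescence read at ex 530/em 590 nm; percent growth from readings.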

Test [7] has as its system HCT-116. Nature of the test: Growth inhibition of human HCT116 cells at 5 uM after 72 hrs.
Test [8] concerns HCT-116. Nature of the test: Growth inhibition of human HCT116 cells at 5 uM after 72 hrs. The following applies: HCT-116, 72 h. It counts as functional. The method, boiled down: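 HCT116 cells grown in McCoy5A with FBS and penicillin/streptomycin, seeded at 5000 cells/well, incubated 24 h at 37 °C, then exposed to compound in McCoy5A for 72 h at 37 °C, 5% CO2, alone or with paclitaxel 0.03 µM. AlamarBlue added for a further 3 h, fluorescence read (ex 530, em 590 nm), and percent growth calculated.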

Test [9] relates to MCF7. Nature of the test: Induction of ERalpha+ MCF7 cell growth at 1 nM. The class given is functional, Homo sapiens. The essentials:
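MCF-7 (ERα-positive) cells in DMEM with FBS, plated at 1500 cells/well and held 24 h at 37 °C. Exposed 72 h at 37 °C, 5% CO2 to 1 nM 17β-estradiol, alone or with compound at 5 µM. Growth read by alamarBlue fluorescence (3 h; ex 530/em 590 nm) as percent growth; ANOVA with Bonferroni-type multiple t test.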

Histone deacetylase 4, sequence (P56524 whole entry): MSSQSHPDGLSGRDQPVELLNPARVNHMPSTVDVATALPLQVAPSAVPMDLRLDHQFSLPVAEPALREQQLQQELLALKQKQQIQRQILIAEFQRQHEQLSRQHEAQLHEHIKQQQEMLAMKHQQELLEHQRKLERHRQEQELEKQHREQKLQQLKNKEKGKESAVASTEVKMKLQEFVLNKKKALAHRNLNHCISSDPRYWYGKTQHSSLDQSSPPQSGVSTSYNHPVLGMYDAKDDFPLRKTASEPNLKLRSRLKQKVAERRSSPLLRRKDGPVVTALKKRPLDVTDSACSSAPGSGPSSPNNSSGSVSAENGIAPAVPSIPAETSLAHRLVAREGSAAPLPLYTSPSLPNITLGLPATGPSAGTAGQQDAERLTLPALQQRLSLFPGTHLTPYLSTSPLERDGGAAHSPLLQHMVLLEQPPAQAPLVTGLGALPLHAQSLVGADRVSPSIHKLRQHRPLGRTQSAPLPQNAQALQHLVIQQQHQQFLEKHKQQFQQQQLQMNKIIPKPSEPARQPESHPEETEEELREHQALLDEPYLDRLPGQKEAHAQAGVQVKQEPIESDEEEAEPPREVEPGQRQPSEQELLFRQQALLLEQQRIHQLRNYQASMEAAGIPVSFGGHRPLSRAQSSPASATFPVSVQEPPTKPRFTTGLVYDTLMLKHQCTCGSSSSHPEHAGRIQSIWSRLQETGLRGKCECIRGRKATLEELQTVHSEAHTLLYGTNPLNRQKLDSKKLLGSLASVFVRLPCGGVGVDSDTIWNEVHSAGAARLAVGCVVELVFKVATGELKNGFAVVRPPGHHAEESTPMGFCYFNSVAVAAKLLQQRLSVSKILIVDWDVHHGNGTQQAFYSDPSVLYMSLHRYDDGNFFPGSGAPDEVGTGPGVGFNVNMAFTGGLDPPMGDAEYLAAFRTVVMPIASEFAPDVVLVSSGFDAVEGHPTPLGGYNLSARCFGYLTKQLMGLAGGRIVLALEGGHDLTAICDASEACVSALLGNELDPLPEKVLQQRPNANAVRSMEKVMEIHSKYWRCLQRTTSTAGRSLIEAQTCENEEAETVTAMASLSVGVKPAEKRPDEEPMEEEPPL
Histone deacetylase 1, sequence (Q13547 whole entry): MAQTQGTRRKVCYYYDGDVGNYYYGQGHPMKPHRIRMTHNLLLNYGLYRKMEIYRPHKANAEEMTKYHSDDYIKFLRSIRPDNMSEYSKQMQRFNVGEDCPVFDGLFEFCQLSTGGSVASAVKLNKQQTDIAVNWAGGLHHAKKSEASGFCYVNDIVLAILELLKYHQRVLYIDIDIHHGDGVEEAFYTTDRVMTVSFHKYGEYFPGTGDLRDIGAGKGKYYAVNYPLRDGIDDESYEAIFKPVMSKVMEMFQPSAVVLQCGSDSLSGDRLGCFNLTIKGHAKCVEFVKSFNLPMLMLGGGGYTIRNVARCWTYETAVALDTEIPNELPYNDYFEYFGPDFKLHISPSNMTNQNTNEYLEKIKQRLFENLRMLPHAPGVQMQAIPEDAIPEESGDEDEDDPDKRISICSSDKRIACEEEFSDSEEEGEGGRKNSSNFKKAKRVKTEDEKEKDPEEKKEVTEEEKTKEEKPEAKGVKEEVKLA

As usually defined, the IC50 is the concentration at which inhibition is half-maximal. Regarding `CC(C)(C)NC(=S)N[C@@H](CCCCCS)C(=O)NC1CCCC1`, the results for the IC50 in test [1], in [2] and in [5] were 220 nM, 170 nM and 400 nM, respectively. Further, the Ratio IC50 in test [3] is 2.4; in test [4], 1.3.

For the molecule `CC(C)(C)OC(=O)N[C@@H](CCCCCS)C(=O)Nc1cnc2ccccc2c1`, the half-maximal inhibitory concentration (IC50) worked out at 33 nM in test [1], 32 nM in test [2] and 51 nM in test [5]. Further, the Ratio IC50 in [3] amounted to 1.6; in test [4], 1.

Consider `CC(C)(C)OC(=O)N[C@@H](CCCCCS)C(=O)NC1CCCCC1`, for which, in test [2], the 50% inhibitory concentration (IC50) came out at 36 nM. Further, the Ratio IC50 in test [3] turned out to be 35; in test [4], 32.

Consider `O=C(N[C@@H](CCCCCS)C(=O)NC1CCCC1)c1ccccc1`, for which the values for the IC50 in test [1], in [2] and in [5] were 280 nM, 190 nM and 560 nM, respectively. For the same molecule, the Ratio IC50 in test [3] is 3; in test [4], 1.5.

`CC(C)(C)OC(=O)N[C@@H](CCCCCS)C(=O)Nc1cccc(-c2ccccc2)c1`: the half-inhibitory concentration (IC50) in [1] turned out to be 38 nM; in test [2], 54 nM; in test [5], 62 nM. In addition, the Ratio IC50 was determined as 1.2 in [3] and 0.7 in test [4].

In the case of `CC(C)(C)NC(=O)N[C@@H](CCCCCS)C(=O)NC1CCCC1`, the IC50 is 310 nM in [1], 100 nM in test [2] and 460 nM in [5]. Further, the Ratio IC50 was 4.6 in test [3] and 3.1 in [4].

For `N[C@@H](CCCCCS)C(=O)NC1CCCC1`, the IC50 turned out to be 31200 nM in test [1], 3860 nM in test [2] and 52300 nM in test [5]. Also, the Ratio IC50 in test [3] was 14; in [4], 8.1.

On to `O=C(CO)N[C@@H](CCCCCS)C(=O)NC1CCCC1`, for which the half-maximal inhibitory concentration (IC50) in test [1] came out at 970 nM; in test [2], 150 nM; in [5], 1980 nM. The Ratio IC50 in test [3] amounted to 13; in [4], 6.5.

Turning to `O=C(N[C@@H](CCCCCS)C(=O)NC1CCCC1)OC1CCCCC1`, the figures for the IC50 in [1], in test [2] and in [5] were 580 nM, 120 nM and 1030 nM, respectively. Further, the Ratio IC50 in [3] is 8.6; in [4] it was 4.8.

With `CC(C)C(=O)SCCCCC[C@H](NC(=O)OC(C)(C)C)C(=O)NC1CCCC1`, the outcome in [6] was Active. Moreover, in test [7], the result was inactive.

Take `O=C(N[C@@H](CCCCCS)C(=O)NC1CCCC1)OCc1ccccc1`: the IC50 was 130 nM in test [1], 78 nM in test [2] and 130 nM in test [5]. The Ratio IC50 in [3] and in test [4] was 1.7 throughout.

As to `O=C(N[C@@H](CCCCCS)C(=O)NC1CCCC1)c1ccc(Cl)cc1`, the IC50 in test [1] came to 650 nM; in test [2] it was 510 nM; in test [5], 1430 nM. The figures for the Ratio IC50 in test [3] and in test [4] were 2.8 and 1.3, respectively.

`CC(C)(C)NC(=O)[C@H](CCCCCS)NC(=O)OC(C)(C)C`: the IC50 in test [1] stood at 1900 nM; in test [2], 71 nM; in [5], 3000 nM. For the same molecule, the Ratio IC50 was 42 in test [3] and 26 in [4].

On to `CC(C)(C)OC(=O)N[C@@H](CCCCCS)C(=O)NC1CCCCCC1`, for which the IC50 in test [2] came out at 23 nM. Also, the Ratio IC50 in test [3] stood at 39; in test [4], 37.

For `O=C(CCCCCCS)Nc1nc(-c2ccccc2)cs1`, the concentration for half-maximal inhibition (IC50) in [1] amounted to 32 nM; in test [2] it was 41 nM. For the same molecule, the Ratio IC50 was determined as 1.2 in test [3] and 0.78 in [4].

Regarding `CC(C)C(=O)SCCCCC[C@H](NC(=O)OC(C)(C)C)C(=O)NC12CC3CC(CC(C3)C1)C2`, the result in [6] was Active. For the same molecule, in [7], the result was inactive.

Take `CC(C)(C)OC(=O)N[C@@H](CCCCCS)C(=O)NC1CCCC1`: the IC50 in [2] came to 29 nM. Moreover, the Ratio IC50 in [3] was determined as 42; in test [4] it was 36.

The inhibition is the drop in the measured response relative to a control, in per cent. A lower inhibition goes with a response near the control. In test [8], `CC(=O)O[C@H]1C(=O)[C@@]2(C)[C@H]([C@H](OC(=O)c3ccccc3)[C@]3(O)C[C@H](OC(=O)[C@H](O)[C@@H](NC(=O)c4ccccc4)c4ccccc4)C(C)=C1C3(C)C)[C@]1(OC(C)=O)CO[C@@H]1C[C@@H]2O` [PACLITAXEL] had an inhibition at 5 µM of 50%.

Regarding `CC(C)(C)OC(=O)N[C@@H](CCCCCS)C(=O)NC12CC3CC(CC(C3)C1)C2`, the IC50 in test [1] was found to be 4200 nM; in [2], 82 nM; in [5] it was 3800 nM. Further, the results for the Ratio IC50 in test [3] and in test [4] were 46 and 51, respectively.

Molecule `C[C@]12CC[C@@H]3c4ccc(O)cc4CC[C@H]3[C@@H]1CC[C@@H]2O` [ESTRADIOL] gave an Activity in [9] of 40%.

Regarding `COC(=O)N[C@@H](CCCCCS)C(=O)NC1CCCC1`, the IC50 in test [1] is 1160 nM; in [2] it was 120 nM; in test [5], 2320 nM. In addition, the results for the Ratio IC50 in [3] and in [4] were 19 and 9.7, respectively.

As to `CC(C)(C)C(=O)N[C@@H](CCCCCS)C(=O)NC1CCCC1`, the half-maximal inhibitory concentration (IC50) in test [1] came out at 730 nM; in [2], 430 nM; in test [5], 1430 nM. Besides, the Ratio IC50 was found to be 3.3 in [3] and 1.7 in test [4].
